In PMC8859983 (Biomaterials science, 2020):
Entries after “also recorded” stand apart in the source; their conditions may differ.

How the values were obtained:
[1] = test system: HT-1080 tumor; test: Optical in vivo imaging after intratumoral injection; parameters: species or system BALB/c nude mice; details: 50 nmol intratumoral, IVIS; for fluorescence in the tumor site: 0.5–6 h post injection
In short: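 Subcutaneous HT-1080 xenografts in nude mice; four groups (n = 3) with similar tumor size. Probe or control given intratumorally at 50 nmol. IVIS imaging of FAM (Ex/Em 492/518 nm) at 0.5, 1, 2, 4.5 and 6 h under 2.5% isoflurane in oxygen (1.5 L min⁻¹). Radiant efficiency quantified at tumor site.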

[2] = test system: HUVEC cells; test: MTT cell cytotoxicity assay; type: cell-based, human; details: 10 μM to 100 μM, 48 h, Fig. S2
In short: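 HUVEC seeded at 4×10³–5×10³ cells/well and incubated 12 h. Then exposed to test compound at 10–100 μM for 48 h. MTT (5 mg mL⁻¹ stock in PBS) added for 4 h, formazan dissolved in DMSO, absorbance read at 490 nm.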

[3] = test system: HT-1080 tumor; test: Ex vivo tumor imaging and biodistribution after intravenous injection; type: in vivo, BALB/c nude mice; details: for fluorescence intensity / accumulation in the tumors: tumor cryosections 4.5 h post injection, n = 3 per group
In short: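 BALB/c nude mice (4 weeks old) given 1×10⁶ HT-1080 cells in PBS subcutaneously, right flank. At tumor volume ~0.5–1 cm³, four groups (n = 3) received 50 nmol probe by tail-vein injection. Tumors harvested 4.5 h later, cryosectioned, stained with DiI (membrane) and DAPI (nuclei), and examined by fluorescence microscopy.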

[4] = target: T1, recombinant human MT1-MMP (Homo sapiens, UniProt P50281); test: Enzyme kinetics of fluorogenic probes, FRET peptide cleavage assay; type: biochemical; details: for kcat/Km: specificity constant, 15 nM refolded MT1-MMP, 37 °C, pH 8.0, mean ± SD
In short: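 Refolded His-tagged human MT1-MMP catalytic/hinge construct (E. coli), 15 nM, with 0.5–4.5 μM FRET probes at 37 °C. Initial cleavage rates measured over 28 s. Km and Vmax from Michaelis–Menten fit; kcat = Vmax/[enzyme]. Mean ± SD.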

[5] = test system: HT-1080 cells; test: Cell uptake / cell imaging of probes; type: cell-based, human; details: for cell uptake: 5 μM probe, 2 h at 37 °C, FAM fluorescence, confocal imaging
In short: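 HT-1080 cells in RPMI 1640 with 10% FBS, penicillin and streptomycin at 37 °C, 5% CO₂. Seeded on glass-bottom dishes overnight, then fresh medium. Incubated with 5 μM probe for 2 h at 37 °C, ± 5 μM GM6001. Washed three times with PBS, fixed 10 min in 4% paraformaldehyde, DAPI-stained, then imaged for FAM fluorescence.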

[6] = test system: recombinant MT1-MMP; test: Fluorescence activation; type: biochemical, human; details: for activation efficiency by MT1-MMP / selectivity for MT1-MMP compared with MMP-2: 1 μM probe; for activation efficiency by MT1-MMP: 15 nM MT1-MMP, 7 min incubation at 37 °C; for selectivity for MT1-MMP compared with MMP-2: 15 nM enzyme, 37 °C
In short: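 Catalysis velocity: FRET probes at 1 μM incubated with 15 nM refolded recombinant MT1-MMP for 7 min at 37 °C. Fluorescence from substrate hydrolysis recorded at the set time.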

[7] = target: T1, recombinant human MT1-MMP; test: Effect of binding peptide on catalysis of P-1 by MT1-MMP; type: biochemical; details: binding peptide 0.47 μM to 640 μM, pre-incubated with MT1-MMP
In short: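 His-tagged human MT1-MMP catalytic plus hinge domains (Tyr112–Ile318) expressed in E. coli BL21(DE3)pLysS. Purified on Ni-NTA in urea and refolded by gradient dialysis. Enzyme pre-incubated with binding peptide (0.47–640 μM) before cleavage of FRET peptide substrate. Ex 328/Em 393 nm.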

“(FAM)-PLGLK-(Dabcyl)-AR-(PEG)12-HWKHLHNTKTFL [Probe P-7]” was tested, and the “time to maximum fluorescent intensity at tumor” value ([1]; Ex/Em 492/518 nm, n = 3 per group) was “about 1 h”, the “cytotoxicity” value [2] was “low toxicity” and the “location of the activated probe in frozen tissue slices” value ([3]; 50 nmol i.v., 4.5 h post injection) was “located in the cytosol”. The “fluorescence intensity / accumulation in the tumors” value ([3]; 50 nmol i.v.) was “strongest fluorescence intensity”, the “organs in which the probe was activated (biodistribution)” value ([3]; 50 nmol, tail vein injection, FAM fluorescence, Fig. S3) was “predominantly in the tumor, liver, and kidney” and the “Km value compared with P-5” value ([4]; MT1-MMP, Table S1) was “much higher Km value of P-7 than P-5”. For the same substance, the “kcat value compared with P-5” value ([4]; MT1-MMP, Table S1) was “higher kcat value than P-5”, the “cell uptake” value [5] was “much higher cell uptake compared with the control cells MCF-7; also recorded: much higher cell uptake compared with P-8 and P-9” and the “cell uptake in the presence of MMP inhibitor GM6001” value ([5]; HT-1080, 5 μM probe, GM6001 5 μM) was “decreased”.

For “(FAM)-PLGLK-(Dabcyl)-AR-HWKHLHNTKTFL [Probe P-9]”, the “fluorescence in the tumor site” value [1] was “hardly detected”, the “cell uptake” value [5] was “higher cell uptake than P-8” and the “activation efficiency by MT1-MMP” value [6] was “lower activation efficiency than P-7; also recorded: lower activation efficiency by MT1-MMP than P-8”. The “selectivity for MT1-MMP compared with MMP-2” value (“selectivity for MT1-MMP” for short) [6] was “higher selectivity for MT1-MMP compared with MMP-2” and the “substrate inhibition of MT1-MMP” value ([6]; data not included) was “induced the substrate inhibition of MT1-MMP at higher concentrations”.

(FAM)-PLGLK-(Dabcyl)-AR-NH2 [Probe P-8] was tested, and the “fluorescence in the tumor site” value [1] was “hardly detected”, the “fluorescence intensity / accumulation in the tumors” value ([3]; 50 nmol i.v.) was “weaker fluorescence intensities” and the “activation efficiency by MT1-MMP” value [6] was “lower activation efficiency than P-7”. For the same substance, the “selectivity for MT1-MMP” value [6] was “higher selectivity for MT1-MMP compared with MMP-2” and the “substrate inhibition of MT1-MMP” value ([6]; data not included) was “induced the substrate inhibition of MT1-MMP at higher concentrations”.

“(Mca)-PLGL-(Dpa)-AR-(PEG)6-HWKHLHNTKTFL [Probe P-4]” was tested, and the kcat/Km [4] was 4420 ± 370 M⁻¹ s⁻¹.

With “(Mca)-PLGL-(Dpa)-AR-(PEG)12-HWKHLHNTKTFL [Probe P-5]” the “fold decreased Km value compared with control probe P-1” value ([4]; MT1-MMP) was 5.4 fold, the “fold enhanced hydrolysis rate (kcat) compared with control probe P-1” value ([4]; MT1-MMP) was 2.5 fold and the “fold specificity (kcat/Km) to MT1-MMP compared with control probe P-1” value ([4]; MT1-MMP) was ~14 fold. The kcat/Km [4] was 6150 ± 440 M⁻¹ s⁻¹ and the “selectivity for MT1-MMP” value [6] was “significantly higher activation folds when incubated with MT1-MMP than with MMP-2”.

In the case of “(Mca)-PLGL-(Dpa)-AR-(PEG)24-HWKHLHNTKTFL [Probe P-6]”, the kcat/Km [4] is reported as 1110 ± 90 M⁻¹ s⁻¹.

With “(Mca)-PLGL-(Dpa)-AR-HWKHLHNTKTFL [Probe P-2]” the “probe concentration above which substrate inhibition of MT1-MMP was induced” value ([6]; data not included) was “higher than 1.5 μM”.

“(Mca)-PLGL-(Dpa)-AR-NH2 [Probe P-1, reference compound]” was tested, and the kcat/Km [4] was 450 ± 30 M⁻¹ s⁻¹.

With HWKHLHNTKTFL [MT1-AF7p] the “effect on the catalysis of P-1 by the recombinant MT1-MMP” value [7] was “had no effect”.
